Results: ChEMBL document CHEMBL5500387, “Design, synthesis of combretastatin A-4 piperazine derivatives as potential antitumor agents by inhibiting tubulin polymerization and inducing autophagy in HCT116 cells” (Eur J Med Chem, 2024)
Blank lines part the entries; values can stand above or below the compound they belong to.

Assays:
HCT-116 = assay: Cytotoxicity against human HCT-116 cells assessed as inhibition of cell proliferation measured after 72 hrs by CCK-8 assay; assay type: functional, cell-based; details: HCT-116, 72 h
How it was run: (§1)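 Cells seeded at 2×10^3 per well and grown overnight in 10% FBS medium: HCT116 in McCoy's 5A, A549 and AGS in F-12K, SK-MES-1 in DMEM. Compounds added at varied concentrations with 0.1% DMSO control, 72 h at 37 °C. 10% CCK-8 for 2 h, then A450 read. Survival = (As−Ab)/(Ac−Ab)×100%. IC50 from curve fitting.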

AGS = assay: Cytotoxicity against human AGS cells assessed as inhibition of cell proliferation measured after 72 hrs by CCK-8 assay; assay type: functional, cell-based; how it was run: as §1
A549 = assay: Cytotoxicity against human A549 cells assessed as inhibition of cell proliferation measured after 72 hrs by CCK-8 assay; assay type: functional, cell-based; details: A549, 72 h; how it was run: as §1
SK-MES-1 = assay: Cytotoxicity against human SK-MES-1 cells assessed as inhibition of cell proliferation measured after 72 hrs by CCK-8 assay; assay type: functional, cell-based; details: SK-MES-1, 72 h; how it was run: as §1
[1] = Octanol-water partition coefficient, log P of the compound at pH 7.4 at 4 mg measured after 24 hrs by liquid chromatography; assay type: physicochemical
How it was run: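 4 mg of compound was dissolved in 1 mL water-saturated n-octanol and held 24 h at room temperature, then centrifuged. The supernatant was mixed with an equal volume of octanol-saturated water, stood 24 h, centrifuged and the phases separated. Phase concentrations were measured by LC standard curves. log P = log(C_octanol/C_water). At least three independent runs.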

[2] = Cytotoxicity against human NCM460 cells assessed as inhibition of cell proliferation measured after 72 hrs by CCK-8 assay; assay type: toxicity, cell-based
How it was run: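 NCM460 normal colonic epithelial cells seeded at 2×10^3 cells/well and grown overnight in RPMI-1640 with 10% FBS. Compounds added at a range of concentrations, 0.1% DMSO as negative control, 72 h at 37 °C. Read-out by CCK-8 (10%, 2 h) at 450 nm. Survival = (As−Ab)/(Ac−Ab)×100%; IC50 taken as concentration giving 50% inhibition of proliferation.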

SMILES: COc1ccc(/C=C(/C(=O)N2CCN(c3ccc(C#N)cc3)CC2)c2cc(OC)c(OC)c(OC)c2)cc1O
IC50 (HCT-116): 3350 nM

SMILES: COc1ccc(/C=C(/C(=O)N2CCNCC2)c2cc(OC)c(OC)c(OC)c2)cc1O
IC50 (HCT-116): 735 nM

SMILES: COc1ccc(/C=C(/C(=O)N2CCN(Cc3cccc(C)c3)CC2)c2cc(OC)c(OC)c(OC)c2)cc1O
IC50 (HCT-116): 3640 nM

SMILES: COc1ccc(/C=C(/C(=O)N2CCN(c3ccc([N+](=O)[O-])cc3)CC2)c2cc(OC)c(OC)c(OC)c2)cc1O
IC50 (HCT-116): 2770 nM

SMILES: COc1ccc(N2CCN(C(=O)/C(=C/c3ccc(OC)c(O)c3)c3cc(OC)c(OC)c(OC)c3)CC2)cc1
IC50 (AGS): 882 nM
IC50 (A549): 657 nM
IC50 (SK-MES-1): 605 nM
IC50 (HCT-116): 941 nM

logD at 24 h [1]: -0.638
SMILES: COc1ccc(/C=C(/C(=O)N2CCN(c3ccc(C)cc3)CC2)c2cc(OC)c(OC)c(OC)c2)cc1O[C@H]1O[C@H](CO)[C@@H](O)[C@H](O)[C@@H]1O

SMILES: COc1ccc(/C=C(/C(=O)N2CCN(c3ccccc3F)CC2)c2cc(OC)c(OC)c(OC)c2)cc1O
IC50 (HCT-116): 1380 nM

SMILES: COc1ccc(/C=C(/C(=O)N2CCOCC2)c2cc(OC)c(OC)c(OC)c2)cc1O
IC50 (HCT-116): 926 nM

SMILES: COc1ccc(/C=C(/C(=O)N2CCN(c3ccccc3C)CC2)c2cc(OC)c(OC)c(OC)c2)cc1O
IC50 (HCT-116): 1580 nM

SMILES: COc1ccc(/C=C(/C(=O)N2CCN(c3cccc(C)c3)CC2)c2cc(OC)c(OC)c(OC)c2)cc1O
IC50 (HCT-116): 1770 nM

SMILES: COc1ccc(/C=C(/C(=O)N2CCN(Cc3ccccc3C)CC2)c2cc(OC)c(OC)c(OC)c2)cc1O
IC50 (HCT-116): 2850 nM

logD at 24 h [1]: -0.824
SMILES: COc1ccc(/C=C(/C(=O)N2CCN(c3ccc(C)cc3)CC2)c2cc(OC)c(OC)c(OC)c2)cc1O[C@H]1O[C@@H](CO)[C@H](O[C@@H]2O[C@H](CO)[C@H](O)[C@H](O)[C@H]2O)[C@@H](O)[C@@H]1O

SMILES: COc1ccc(/C=C(/C(=O)N2CCN(c3ccc(Br)cc3)CC2)c2cc(OC)c(OC)c(OC)c2)cc1O
IC50 (AGS): 1350 nM
IC50 (A549): 547 nM
IC50 (SK-MES-1): 803 nM
IC50 (HCT-116): 716 nM

SMILES: COc1ccc(/C=C(/C(=O)N2CCN(c3ccccc3Cl)CC2)c2cc(OC)c(OC)c(OC)c2)cc1O
IC50 (HCT-116): 1840 nM

SMILES: COc1ccc(/C=C(/C(=O)N2CCCC2)c2cc(OC)c(OC)c(OC)c2)cc1O
IC50 (HCT-116): 2480 nM

SMILES: COc1ccc(/C=C(/C(=O)N2CCN(Cc3ccc(F)cc3)CC2)c2cc(OC)c(OC)c(OC)c2)cc1O
IC50 (HCT-116): 2100 nM

SMILES: COc1ccc(/C=C(/C(=O)N2CCS(=O)(=O)CC2)c2cc(OC)c(OC)c(OC)c2)cc1O
IC50 (HCT-116): 1990 nM

SMILES: COc1ccc(/C=C(/C(=O)N2CCN(Cc3ccc(C)cc3)CC2)c2cc(OC)c(OC)c(OC)c2)cc1O
IC50 (HCT-116): 1980 nM

SMILES: COc1ccc(/C=C(/C(=O)N2CCN(c3ccc(Cl)cc3)CC2)c2cc(OC)c(OC)c(OC)c2)cc1O
IC50 (AGS): 1110 nM
IC50 (A549): 366 nM
IC50 (SK-MES-1): 753 nM
IC50 (HCT-116): 593 nM

SMILES: COc1ccc(/C=C(/C(=O)N2CCN(c3ccc(F)cc3)CC2)c2cc(OC)c(OC)c(OC)c2)cc1O
IC50 (AGS): 531 nM
IC50 (A549): 270 nM
IC50 (SK-MES-1): 385 nM
IC50 (HCT-116): 253 nM

logD at 24 h [1]: -0.432
SMILES: COc1ccc(/C=C(/C(=O)N2CCN(c3ccc(C)cc3)CC2)c2cc(OC)c(OC)c(OC)c2)cc1O[C@H]1O[C@@H](CO)[C@@H](O)[C@@H](O)[C@@H]1O

SMILES: COc1ccc(/C=C(/C(=O)N2CCN(Cc3ccc(Cl)cc3)CC2)c2cc(OC)c(OC)c(OC)c2)cc1O
IC50 (HCT-116): 2690 nM

SMILES: COc1ccc(/C=C(/C(=O)N2CCSCC2)c2cc(OC)c(OC)c(OC)c2)cc1O
IC50 (HCT-116): 1150 nM

SMILES: COc1ccc(/C=C\c2cc(OC)c(OC)c(OC)c2)cc1O [COMBRETASTATIN A4]
logD at 24 h [1]: 2.14
IC50 at 72 h [2]: 11 nM
IC50 (AGS): 74 nM
IC50 (SK-MES-1): 7 nM

SMILES: COc1cccc(N2CCN(C(=O)/C(=C/c3ccc(OC)c(O)c3)c3cc(OC)c(OC)c(OC)c3)CC2)c1
IC50 (HCT-116): 1860 nM

logD at 24 h [1]: -0.538
SMILES: COc1ccc(/C=C(/C(=O)N2CCN(c3ccc(C)cc3)CC2)c2cc(OC)c(OC)c(OC)c2)cc1O[C@H]1O[C@@H](CO)[C@H](O)[C@@H](O)[C@@H]1O
